Assay results as given in the RNAGym collection of RNA variant scans (doi:10.1126/science.aae0568).
This sample holds only a part of the variants without activity.

B1: tRNA (parent)
chain: GUUCCGUUGGCGUAAUGGUAACGCGUCUCCCUCCUAAGGAGAAGACUGCGGGUUCGAGUCCCGUACGGAACG

Variants of: B1
Assay: yeast fitness relative to wild type (ratio to wild type); higher = fitter; tRNA-Arg(CCU), competitive growth, 37 C, YPD
In short: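 For this measurement, the tRNA-Arg(CCU) gene was varied by chemical synthesis at a 3% per-site mutation rate across 69 sites, and each variant was placed at the native genomic locus in Saccharomyces cerevisiae. The pooled strains went through a 24-hour competition in YPD at 37°C in six parallel replicates, with amplicons from start and end populations read by 100-nucleotide paired-end sequencing. Darwinian fitness relative to wild type followed from the change in each genotype's frequency. Genotypes needed ≥ 100 starting reads, and estimates < 0.5 were set to 0.5.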

Variant | yeast fitness
GUUCCGUCGGCGAAAUGGUAACGUGUCUGCCUACUAAGGAGAAGACAGCGGGUUUGAGUCCCGUCCGGAACG | 0.787
GUACCGUUGGCGUAAUGGUAACGCGUCUCCCUCCUAUCGAGAAGACUGCGGGUUCGAGUCCCGUACGGAACG | ≤ 0.5
GUUCCGUUGGCGUAAUGGUAGCGCGUCUCCGUCCUAAGGAGAAGACUGCGGGUUCGAGUCCCAUACGGAACG | 0.774
GUUCCGUUGGCAUAAUGGUAACGUGUCUCCCUCUUAAGGAGAAGACUGCGGGUUCGACUCCGGUACAGAACG | 0.542
GUUCCCUUGGCGUAAUGGUAACGCGUCUCCCUCCUAAGGAGAAGACUGCGGGAUCGAGUCUCGUACGGAACG | ≤ 0.5
GUUCCGUUGGCGUAAUGGUAACGCGUUUCCCUCCUGAGGAGAAGACUGCAGGUUCGAAUCCCGUACGGCACG | ≤ 0.5
GUUCCGUUCGCGCAAUGGUAACGCGUCUCACUCCUAAGGAGAAGAAUCCGGGUUCGAGUCCCGUACGGACCG | 0.548
GUUCCGUUGGCGUAAUGGUAACGCGUCUUCCUCCUAAGGAGAAGACUGUGGGUUCGAGACCCGUACGGAACG | ≤ 0.5
GUUCCGUUGGCGUAAUGGUAACGCGUCUCCCUCCUAAGGGGAAGACAGCGGGUUCGAGUCCCGUAGGGAACG | 0.705
GUACCGUUGGCGUAUUGGUAACGCGUCUCCCUCCUAAGGAGAAGACUGCGGGUUCGAGUCCCGUACGGAACG | 0.695
GUUCCGUUGGCGUAAUGGUAACGCGUCUCCCUCCUAAGGGGCAGACUGCGGGUUCGAGUCCCGUACGGAACG | 0.757
GUUCCGUUGGCGUAGUGGUAACGCGUCUCUCUCCUAAGGAGAAGACUGCGGAUUCGAGUCCCGUACGGAUCG | 0.581
GUUGCGUUGGUGUGAUGGUAACGCGUCUCCCCCCUAAGGAGAAGACUGCGGGUUCGAGUCCCGUACGGAACG | ≤ 0.5
GUUCCGUUGGCGGAAUGGUAACGCGUCUCCCUCCUAAGGAGAAGACUGCGGGUUCGAGUCCCGUACGCAACG | 0.584
GAUCCGCUGGCGUAAUGGUAACGCAUCUCCCUCCUUAGGAGAAGACUGCGGGUUCGAGUCCCGUACGGAACG | ≤ 0.5
GUUCCGUUGGCGUAAUGGUAACGCGUCUCCCUCCUAAGGAGAAGACUGGGGGUUCGAGUCCCGUGCGGAACG | 0.957
GUUCCGUUGGUGUAAUGGUAACGCGUCUCCCUCAUAAGGAGAAGACUGCGGGUUCGAGUCUCGUACGGAACG | ≤ 0.5
GUUCCGUUGGCGUAAUGGUAAUGCGUCUCCCUCCUAAGGAGAAGACUGCGCGUUCGAGUCGCGUACGGAACG | 0.556
GUUCCGUAGGCGUAAUGGUAACGCGUGUCCCUCCUAAGGAGUAGACUGCGGGUUCGAGUCCCGUACGGAACG | ≤ 0.5
GUUCCGUUGCCGUAAUGGUAACGCGUCUCCCUCCUAAGGAGAAGACUGCGGGUUCAAGUCCCGUACGGAACG | 0.596
GUUCCGUUGGCGUAAUGGUAACGAGUCUCCCUCCGAAGGAGAAGACUGCGGGUUCGAGUCCCGUCCGGAACG | ≤ 0.5
GUUCCGUUGGCGUAAUGGUAACGCAUCUCCCUCCCAAGGAGAGGACUGCGGGUUUGAGUCCCGUACGGAACG | ≤ 0.5
GUUCCGUUGGCGUAAUGGUACCGCGUCUCCCUCCUAAGGAGAAGACUACGGGUUCGAGUCCCGUACGGAACG | 0.854
GUUCCGUUGGCGUAAUGGUAACGCGUCUCCCUCCUAAGGAGAAAACUGCGGGUUCGAGUCUCGUACGGAACG | 1.04
GUUCCGUUGACGUAAUGGUAACGCGUCUCCCUCCUAAGGAGAAGACUGCGGGUUCGAGUCCCGUCCGGAACG | 0.786

Variant | yeast fitness
GUUCCGUUGGCGUAAUGGUAACGCGUCUCCGUCCUAAGGAGAACAUUGCGGGUUCGAGUCCCGUACGGAACG | 1
GUACCGUUGGCGUAAUGGUAACGCGUCUCCCUCCUAAGGAGAAGAUUGCGGGUUCCAGUCCCGUACGGUACG | ≤ 0.5
GUUCGGUUGGCGUAAUGGUAACGCAUCUCCCUCCUAAGGAGAAGAUUGCCGGUUCGAGUCCCGUACGGAACG | 0.593
GUUCCGUUGGCGUAAUGGUAAGGCGUCUCCCUCCUAAGGAGAAGACUGCGGGUUCGCGUCCCGUACGGAACG | 0.684
GUUCCGUAGGCGUAAUGCUAACGAGUUUCCCCCCUAAGGAGAAGACUGCGGGUGUGAGUCCCGUACGGAACG | ≤ 0.5
GUUCCGUUGGCGUAAUGGUAACGCGUCUCCCUCCUAAGGACAAGACUGCGGGUUCGACUCCCGUACGGAACG | 0.762
GUUCCGUUGGCGUAAUGAUAACGCGUCUCCCUCCUAAGGAGAAGACUGCGCGUUCGAGUCCCAUACGGAACG | ≤ 0.5
GUUCCGUUGGCGUAAUGGUACCGCGUCUCCCUCCUAAGGAGAAGACUGCGGGUUCGACUUCCGUAGGGAACG | ≤ 0.5
GUUCCGUUGGCGUAAUGGUAACGCGUCUCCCUCCUAAGGAGCAGACUGCGGGUUUGAGUCCCGUAUGGAACG | 0.504
GUUCCGUUGGAGUAAUGGUAACCCGUCUCCCUCCUAAGGAGAAGACUGCGGCUUCGAGUCCCGUACGGAACG | 0.57
GUUCCAUUGGCGUGAUGGUAACGCGUCUCCCUCCUAAGGAGAAGACUGCGGGUUCGAGUCCCGUACGGAACG | 0.844
GUUCUGUUGGCGUAAUGGUCACCUGUCUCCUUCCUAAGGAGAAGACUGCGGGUUCGAGUCCCGUACGGAACG | ≤ 0.5
GUUCCGUUGGCGUAAUGGUAACGGGUCUCCCUCCUGAGGAGAAGACUGCGGGUUCGAGUCCCGUACGGAACG | 0.557
GUUCCGUUGGCGUAAUGGUAACGCGUCUCCCUCCUAAGGACAAGAAUGCGGGUUCGAGUCCCGUACGGAACG | 0.982
GUUCCGUUGGCGUAAUGGAAACGCGUGUCCCUCCUAAGGAGAAGACUGCGGGUUCGAGUCCCGUACGGAACG | 0.581
GUUCCGUUGGCGUCAUGAUAACGCGUCUCCCUCCUAAGGAGAAAACUGCGGGUUCGAGUCCCGUAGGGAACG | 0.56
GUUCCGUUGGCGUAAUGGAAACGCGUCUCCCUCCUAAGGAGAAGACUGCGGGUUCGAGUACCGUACGGAACG | 0.623
GUUCCGUUGGCGUAAUGGUAGCACGUCUCCCUCCUAAGGAGAAGACUGCGGGUUCGACUCCCGUACGGAACG | 0.537
GUUCCGUUGGCGUAAUGGUAAUGCGUCUCCCUCCUAAGGAGAAGACUGUGGGUUCGAGUCCCGAACGGAUCG | ≤ 0.5
GUUCCGUUGCCGAAAUGGUAACGCGUCUCCCUCCUAAGGAGAUGACUGCGGGUUCGAGUCACGUACGGACCG | ≤ 0.5
GUUUCGUUGGCGUAAUGGUAACGCGUCUCCCUCCUUAGGCGAAGACUGCGGGUUCGAGUCCCGUACGAAACG | ≤ 0.5
GUUCCGUGGGCGUAAUGGUAACGCGUCUCCCUCCUAAGGAGAAGACUGCGGGCUCGAGUCCCGUACGGAACG | 0.806
GUUCCGCUGGCGUAAUGGUAACGCGUCUCCCUCCUAACGAGAAGACUGCGGGUUCGAGUCCCGUACGGAACG | 0.715
GUGCCGUUGGAGUAAUGGUAACGCGUCUCCCUCGUAAGGAGAAGCCUGCGGCUUCGAGUCCCGUACGGAACG | 0.546
GUUCCGUUGGUGUAAUGGUAACGCGUCUCUCUCCUAAGGACAAGACUGCGGGUUCGAGUCCCGUACGGAACG | ≤ 0.5

Variant | yeast fitness
GUUCCGUUGGCGUAAUGGUAACGCGUCUCGCUCCUAAGGAGAGGACUGGGGGUUCGAGUCCCGUACGGAACG | 0.544
GUUCCGUUGGCGUAAUGGUAACGCGUCUCCCUCCUCAGGAGAAGACUGCGGGUUCGCGUCUCGUACGGCACG | ≤ 0.5
GUUCCGUUGGCGUAAUGGUAACGCGUCCCCCUCCUAAGGAGAAGACUGCGGGUUCGAGUCCCGUACGGAGCG | 0.92
GUUUCGUUGGCGUACUGGUAACGCGUCUCCCUCCUAAGGAGAAGACUGCGGGUUCGAGUCCGGUACGGAACG | ≤ 0.5
GUUCCGUUCGCGUAAUGGUAACGCGUCUCCCUCCUAAGGAGAAGACUGCGGGUUCGAGUCGCGUACGGAACG | 0.61
GUUCCGUUGGCGUAAUGGUAACGCGUCUCCCUCGUGAGGAGAAGACUGCGGAUUCGAGUCCCGUAUGGAACG | ≤ 0.5
GUUCCGUUCGCGUAAUGGUAACGCGUCUCCCUGCUAAGAAGAAGACUGCGGGUUCGAGUCCCGUAGGGAACG | 0.59
GUUCCGUUGGCGUAAUGGUAAAGCGUCUCCCUCCUAAGGAGAAGACUGCGGGCUCGAGUCCUGUACGGAACG | ≤ 0.5
GUUCCGUUGGCGUAAUGGUAACUCGUCUCCCUCCUAAGGGGAAGACUGCGGGUUCGAGUCCCGUACGGAACG | 0.682
GUUCCGUUGGCGUAAUAGUAACGCGUGUCCAUCCUAAGGAGAAGACUGCGGGUUCGAGUCCCGUACGGAACG | ≤ 0.5
GUUCCGUUGGCGUAAUGUUAACGCGUCUCCCUCCUAAGGAGAAGGCUGCGGGUUCGAGUCCCGUACGGAACG | 0.758
GUUCCGUUGACGUAAUGGAAACGCGUCUCCCUCCUAAGGCGCAGACUGCGGGUUCGAGUCCCGUACGAACCG | ≤ 0.5
GUUCCGUUGCCGUUAUGGAAAUGCGUCUCCCUCCUAAGGAGAAGACUGCGGGUUCGAGUUCCGUACGCAACG | ≤ 0.5
GUUCCGUUCGAGUAAUGGUAACACGUCUCCCUCCUAUGGAGAAGACUGCGGGUUCGAGUUCCGUACGGAACG | ≤ 0.5
GUUCCCUUGGCGUAAUGGUGACGCGUCUCCCUCCUAAGGAGUAGACUGCGGGUUCGAGUCCCGUACGGAACG | 0.63
GUUCCGUGGGCGUAAUGGUAACGCGUCUCCCUCCUACGGAGAAGACUGCGGCUUCGAGUCCCGUACGGAACG | 0.627
GUUCCGUUGGCAUAAUGGUAACGCGUCUCCCUCCUAAGGAGAAGACCGCGGGUUCGCGUCCCGUACGGAACG | 0.579
GUUCCGUUGGCGUAAUGGUAACGCGAGUCCCUCCUAAGGAGAAGACUGCGGGUUCGAGUCCAGUACGGAACG | ≤ 0.5
GUUCCGUUGGCGUAAUGGGAACGCGUCUCACUCCUAAGGAGAAGUCUGCGGGUUCAACUCCCGUACGGUACG | ≤ 0.5
GUUCCGUUGGCGUAAUGGUAACGCGUAUCCCUCCUAGGGAGAAGACUGCGGGUUCGAGUCCCGUACGGAACG | 0.737
GUUCCGAUGGCGUAAUGGUAACGCGUCUCCCUCCUAAGGAGAAGACUGCGCGUUCGAGUCCCGUACGGAACG | 0.553
GUUCCGUUGGCGUAAUGGUAACGCGUCUCCCUCCUAAGGAGAAGACUGCGGGUUCGAGGCCCGUACGGGACG | 1
GUUCUGUUGGCGUAAUGGUAACACGUCUCCUUCCUAAGGAGAAGACUGCGGGUUCGAGUCCCGUGCGGAACG | ≤ 0.5
GUUCUGUUGACGUAAUGGUAAUGCGUCUCCCUCCUAAGGGGAAGACUGCGGGUUCCAGUCCCGUAAGGAACG | ≤ 0.5
GUACCGUUGGCGUAAUGGUAACGCGUCUCGCUCCUAAGGAGAAGACUGCGGGUCCGAGUCCCGUACGGAACG | 0.502
